Measured values of several laboratories.
Lines come from different studies, so protocols differ. pEC50, pIC50, pKd, pKi: −log10 of the molar value.
CSNK1D: Casein kinase I isoform delta (CSNK1D, Homo sapiens, UniProt P48730)
FLT3 F691L: Receptor-type tyrosine-protein kinase FLT3 (FLT3, Homo sapiens, UniProt P36888, F691L)
HTR2C: 5-hydroxytryptamine receptor 2C (HTR2C, Homo sapiens, UniProt P28335)
PLCD1: 1-phosphatidylinositol 4,5-bisphosphate phosphodiesterase delta-1 (PLCD1, Homo sapiens, UniProt P51178)
FLT3 ITD: Receptor-type tyrosine-protein kinase FLT3 (FLT3, Homo sapiens, UniProt P36888, ITD)

For CNc1cncc(Cl)n1, the pKd was less than 4.30 (CSNK1D; binding; SPR).
The pIC50 of CN(C)CCNC(=O)c1ccc(-c2nc3ccc4[nH]ncc4c3c3c2CCCC3)cc1 is reported as 6.80 (FLT3 F691L; enzyme activity; inhibitor).
The pKd of c1ccc(CNCc2ccc(CN3CCCNCCNCCCNCC3)cc2)nc1 is reported as less than 4.30 (CSNK1D; binding; SPR).
COc1cc2c3c(c1OC)-c1c(OC)ccc(O)c1CC3N(C)CC2 (stereo not drawn) gave a pKi of 5.37 (HTR2C; cell-free assay; radioligand).
c1ccc(-c2nnc(NCc3ccccn3)o2)cc1 has a pKd of less than 4.30 (CSNK1D; binding; SPR).
The pKi of CCOc1ccc(C(=O)CC(SCc2ccccc2Br)C(=O)O)cc1 (stereo not drawn) is reported as less than 3.00 (PLCD1; ligand displacement; FP).
The pKd of O=C(NC1CCCCC1)C(=O)c1c[nH]c2ccccc12 is reported as 5.24 (CSNK1D; binding; SPR).
The pKi of COc1ccccc1C(=O)CC(SCc1ccc(Cl)cc1)C(=O)O (stereo not drawn) is reported as less than 3.00 (PLCD1; ligand displacement; FP).
O=C(O)c1cc(-c2ccc(-c3ccc(Cl)s3)cc2)c2ccc(-c3ccc(C(F)(F)F)cc3)cc2c1 has a pKi of 6.04 (HTR2C; cell-free assay; radioligand).
The pIC50 of Cc1n[nH]c2ccc3nc(-c4ccc(C(=O)NCCN(C)C)cc4)c4c(c3c12)CCC(F)(F)C4 is reported as 6.45 (FLT3 ITD; enzyme activity; inhibitor).
The pKi of CCOc1ccc(C(=O)CC(SCc2ccccc2)C(=O)O)cc1 (stereo not drawn) is reported as less than 3.00 (PLCD1; ligand displacement; FP).
The pKd of O=c1[nH]c(N2CCCC2)nc2ccccc12 is reported as 4.36 (CSNK1D; binding; SPR).
CCOc1ccc(C(=O)CC(SCc2ccc(Br)cc2)C(=O)O)cc1 (stereo not drawn) gave a pKi of less than 3.00 (PLCD1; ligand displacement; FP).
CN(C)CCN(C)C(=O)c1ccc(-c2nc3ccc4[nH]ncc4c3c3c2CCCCC3)cn1 has a pIC50 of less than 6.00 (FLT3 ITD; enzyme activity; inhibitor).
For COc1cc2c3c(c1OC)-c1c(OC)ccc(N4CCOCC4)c1CC3N(C)CC2 (stereo not drawn), the pKi was 5.57 (HTR2C; cell-free assay; radioligand).
The pIC50 of Cc1n[nH]c2ccc3nc(-c4ccc(C(=O)NCCN(C)C)cc4F)c4c(c3c12)CCCC4 is reported as 7.14 (FLT3 F691L; enzyme activity; inhibitor).
CCn1c2ccccc2c2cc(Nc3ccnc(NCCCN4CCOCC4)n3)ccc21 has a pKd of less than 4.30 (CSNK1D; binding; SPR).
CN(C)C(=O)c1cc2cnc(Nc3ccc(C(=O)NCCCCCCOc4cccc5c4C(=O)N(C4CCC(=O)NC4=O)C5=O)cc3)nc2n1C1CCCC1 (stereo not drawn) has a pKd of greater than 6.70 (Ephrin type-B receptor 6 (EPHB6, Homo sapiens, UniProt O15197); binding; competition with immobilised ligand).
For CN(C)CCN(C)C(=O)c1ccc(-c2nc3ccc4[nH]ncc4c3c3c2CCCCC3)cc1, the pIC50 was less than 6.00 (FLT3 ITD; enzyme activity; inhibitor).
CCOc1cccc(C(=O)CC(SCc2cccc(Br)c2)C(=O)O)c1 (stereo not drawn) has a pKi of 3.22 (PLCD1; ligand displacement; FP).
For CSCC[C@H](NC(C)=O)C(=O)N[C@@H](CC(=O)O)C(=O)N[C@@H](Cc1ccccc1)C(N)=O, the pEC50 was 4.73 (Gastrin/cholecystokinin type B receptor (CCKBR, Homo sapiens, UniProt P32239); β-arrestin recruitment; agonist).
The pKi of CCOc1cccc(C(=O)CC(SCc2ccc(Cl)cc2)C(=O)O)c1 (stereo not drawn) is reported as 3.32 (PLCD1; ligand displacement; FP).
The pIC50 of CN(C)CCNC(=O)c1ccc(-c2nc3ccc4[nH]ncc4c3c3c2CCCCC3)c(F)c1 is reported as 7.28 (Receptor-type tyrosine-protein kinase FLT3 (FLT3, Homo sapiens, UniProt P36888); enzyme activity; inhibitor).
CNC(=O)c1ccc(OC)c(Br)c1 gave a pKd of less than 4.30 (CSNK1D; binding; SPR).
CCOc1ccc(-c2cc(C(=O)O)c(-c3ccc(Cl)cc3)o2)cc1 has a pKi of less than 4.00 (PLCD1; ligand displacement; FP).
For COc1cc(C(C)=O)c(F)cc1O, the pKd was less than 4.30 (CSNK1D; binding; SPR).
The pIC50 of Cc1n[nH]c2ccc3nc(-c4ccc(C(=O)NCCN(C)C)cc4)c4c(c3c12)CCCC4 is reported as 7.28 (FLT3 F691L; enzyme activity; inhibitor).
With COc1cccc(C(=O)CC(SCc2ccc(Cl)cc2)C(=O)O)c1 (stereo not drawn) the pKi was less than 3.00 (PLCD1; ligand displacement; FP).
For Cc1n[nH]c2ccc3nc(-c4ccc(C(=O)N(C)CCN(C)C)cc4)c4c(c3c12)CCC(F)(F)C4, the pIC50 was less than 6.00 (FLT3 ITD; enzyme activity; inhibitor).
With COc1cc2c3c(c1OC)-c1c(OC)ccc(-c4ccc(C#N)cc4)c1CC3N(C)CC2 (stereo not drawn) the pKi was 6.07 (5-hydroxytryptamine receptor 2B (HTR2B, Homo sapiens, UniProt P41595); ligand displacement; radioligand).
